# Test results published in ChEMBL document CHEMBL3102749, “Antiprotozoal activity of dicationic 3,5-diphenylisoxazoles, their prodrugs and aza-analogues” (Bioorg Med Chem, 2014).
# The source made the active and inactive calls. No cut-off for these calls is given here.
# What was measured:
# [1] = tested on: Trypanosoma brucei rhodesiense; test: Trypanocidal activity against bloodstream form of Trypanosoma brucei rhodesiense STIB900 infected in NMRI mouse assessed as mean survival days at 5 mg/kg, ip qd administered for 4 days; assay type: functional
# Outline: (§1)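 Mice infected with T. b. rhodesiense STIB900 (acute model) dosed once daily for 4 consecutive days, ip (diamidines) or oral (prodrugs). Cure means survival to 60 days post infection without parasitemia relapse. Mean survival days post infection are averaged over all mice, with cured mice counted as >60 days.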
# [2] = tested on: Trypanosoma brucei rhodesiense; test: Trypanocidal activity against bloodstream form of Trypanosoma brucei rhodesiense STIB900 infected in NMRI mouse assessed as mean parasitemia relapse day at 5 mg/kg, ip qd administered for 4 days; assay type: functional; conditions: route intraperitoneal
# Outline: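 Mice infected with STIB900 received 4 consecutive daily intraperitoneal doses, 4 mice per group. The secondary endpoint was mean relapse day post-infection, which separates weaker compounds; mice surviving 60 days without parasitemia relapse were scored as cured.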
# [3] = tested on: Trypanosoma brucei rhodesiense; test: Trypanocidal activity against bloodstream form of Trypanosoma brucei rhodesiense STIB900 infected in NMRI mouse assessed as decrease in parasitemia at 5 mg/kg, ip qd administered for 4 days measured once per week until 60 days by microscopic analysis; assay type: functional, organism-based; set-up: dose 5 mg/kg
# Outline: (§2)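 Mice infected with T. b. rhodesiense STIB900 received one dose daily for 4 consecutive days, 4 mice per group. Diamidines were given intraperitoneally and prodrugs orally. The primary endpoint was cures per group: a mouse counted as cured if it survived 60 days post-infection without parasitemia relapse.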
# [4] = Selectivity index, ratio of IC50 for rat L6 cells to IC50 for chloroquine/pyrimethamine-resistant Plasmodium falciparum K1 infected in human red blood cells; assay type: toxicity, cell-based; conditions: read-out: Ratio IC50
# Outline: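 Ratio of IC50 in L6 rat myoblast cytotoxicity assay to IC50 against P. falciparum K1; each IC50 is the mean of two independent assays.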
# [5] = Selectivity index, ratio of IC50 for rat L6 cells to IC50 for Trypanosoma brucei rhodesiense STIB900; assay type: toxicity, cell-based; conditions: read-out: Ratio IC50
# Outline: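 Ratio of IC50 in L6 rat myoblast cytotoxicity assay to IC50 against T. b. rhodesiense STIB900; each IC50 is the mean of two independent assays.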
# L6 = test: Cytotoxicity against rat L6 cells assessed as cell viability after 70 hrs by Alamar blue assay; assay type: cell-based; conditions: L6, 70 h
# Plasmodium falciparum = test: Antiplasmodial activity against chloroquine/pyrimethamine-resistant Plasmodium falciparum K1 infected in human red blood cells assessed as [3H]-hypoxanthine incorporation incubated for 48 hrs prior to [3H]-hypoxanthine addition measured after 24 hrs by liquid scintillation counting analysis; assay type: functional, organism-based
# [6] = tested on: Trypanosoma brucei rhodesiense; test: Antitrypanosomal activity against Trypanosoma brucei rhodesiense STIB900 assessed as growth inhibition after 70 hrs by Alamar blue assay; assay type: functional, organism-based; conditions: STIB900, 70 h
# [7] = tested on: Trypanosoma brucei rhodesiense; test: Trypanocidal activity against bloodstream form of Trypanosoma brucei rhodesiense STIB900 infected in NMRI mouse assessed as mean survival days at 20 mg/kg, ip qd administered for 4 days; assay type: functional; conditions: route intraperitoneal; outline: as §1
# [8] = tested on: Trypanosoma brucei rhodesiense; test: Trypanocidal activity against bloodstream form of Trypanosoma brucei rhodesiense STIB900 infected in NMRI mouse assessed as decrease in parasitemia at 20 mg/kg, ip qd administered for 4 days measured once per week until 60 days by microscopic analysis; assay type: functional, organism-based; set-up: dose 20 mg/kg; outline: as §2
# [9] = tested on: Trypanosoma brucei rhodesiense; test: Trypanocidal activity against bloodstream form of Trypanosoma brucei rhodesiense STIB900 infected in NMRI mouse assessed as mean survival days at 100 mg/kg, po qd administered for 4 days; assay type: functional; outline: as §1
# [10] = tested on: Trypanosoma brucei rhodesiense; test: Trypanocidal activity against bloodstream form of Trypanosoma brucei rhodesiense STIB900 infected in NMRI mouse assessed as mean survival days at 25 mg/kg, po qd administered for 4 days; assay type: functional; outline: as §1
# [11] = tested on: Trypanosoma brucei rhodesiense; test: Trypanocidal activity against bloodstream form of Trypanosoma brucei rhodesiense STIB900 infected in NMRI mouse assessed as decrease in parasitemia at 25 mg/kg, po qd administered for 4 days measured once per week until 60 days by microscopic analysis; assay type: functional, organism-based; set-up: dose 25 mg/kg; outline: as §2
structure (smiles),measurement,setting,value
COc1ccc(C(=N)N)cc1-c1cc(-c2cc(C(=N)N)ccc2OC)on1.Cl.Cl,MSD,[1]; route intraperitoneal,>50 days
same,Time,[2],26 days
same,Activity,[3],inactive
Cl.Cl.N=C(N)c1ccc(-c2cc(-c3cncc(C(=N)N)c3)no2)cc1,Time,[2],15 days
same,selectivity ratio,[4],1170
same,selectivity ratio,[5],270
same,IC50,L6,4.32 µM
same,IC50,Plasmodium falciparum,3.7 nM
same,IC50,[6],16 nM
Cl.Cl.N=C(N)c1cccc(-c2cc(-c3cccc(C(=N)N)c3)on2)c1,MSD,[1]; route intraperitoneal,21.75 days
same,MSD,[7],>58 days
same,Activity,[3],inactive
COc1ccc(C(=N)N)cc1-c1cc(-c2cccc(C(=N)N)c2)no1.Cl.Cl,MSD,[1],inactive
same,Time,[2],22.3 days
Cl.Cl.N=C(N)c1ccc(-c2cc(-c3cc(C(=N)N)ccc3[N+](=O)[O-])no2)cc1,MSD,[1]; route intraperitoneal,29.75 days
same,Time,[2],17 days
same,Activity,[3],inactive
Cl.Cl.Cl.N=C(N)c1cccc(-c2cc(-c3ccc(C(=N)N)cc3Cl)on2)c1,MSD,[1],inactive
same,MSD,[7],>60 days
same,Time,[2],16 days
same,Activity,[8],Active
Cl.Cl.N=C(N)c1cccc(-c2cc(-c3ccc(C(=N)N)cc3[N+](=O)[O-])on2)c1,MSD,[1],inactive
same,Time,[2],12.25 days
same,Activity,[3],inactive
Cl.Cl.N=C(N)c1ccc(-c2cc(-c3cccc(C(=N)N)c3)on2)nc1,MSD,[1]; route intraperitoneal,>60 days
same,Time,[2],53 days
same,selectivity ratio,[4],17400
same,selectivity ratio,[5],8900
same,IC50,L6,121 µM
same,IC50,Plasmodium falciparum,7 nM
same,IC50,[6],13.6 nM
Cl.Cl.N/C(=N\O)c1ccc(-c2cc(-c3cccc(/C(N)=N/O)c3)on2)cc1,MSD,[9],>43.5 days
Cl.Cl.N=C(N)c1ccc(-c2cc(-c3ccc(C(=N)N)nc3)on2)cn1,Time,[2],24 days
same,selectivity ratio,[4],6650
same,selectivity ratio,[5],398
same,IC50,L6,2.46 µM
same,IC50,Plasmodium falciparum,0.4 nM
same,IC50,[6],6.2 nM
Cl.Cl.N=C(N)c1cncc(-c2cc(-c3ccc(C(=N)N)nc3)on2)c1,Time,[2],25.25 days
same,Activity,[3],inactive
same,selectivity ratio,[4],1400
same,selectivity ratio,[5],206
same,IC50,L6,4.91 µM
same,IC50,Plasmodium falciparum,3.5 nM
same,IC50,[6],23.9 nM
Cl.Cl.N=C(N)c1ccc(-c2cc(-c3ccc(C(=N)N)nc3)no2)cc1,Time,[2],25.7 days
same,selectivity ratio,[4],6330
same,selectivity ratio,[5],423
same,IC50,L6,2.49 µM
same,IC50,Plasmodium falciparum,0.4 nM
same,IC50,[6],5.9 nM
COc1cc(C(=N)N)ccc1-c1cc(-c2ccc(C(=N)N)cc2)no1.Cl.Cl,MSD,[1]; route intraperitoneal,>48.75 days
same,MSD,[7],>50.25 days
Cl.Cl.Cl.N=C(N)c1ccc(-c2cc(-c3cc(C(=N)N)ccc3Cl)no2)cc1,MSD,[1],inactive
same,Time,[2],7.75 days
same,Activity,[3],inactive
COc1cc(C(=N)N)ccc1-c1cc(-c2cccc(C(=N)N)c2)on1.Cl.Cl,MSD,[1],inactive
same,Time,[2],36.25 days
same,Activity,[3],inactive
Cl.Cl.N/C(=N\O)c1ccc(-c2cc(-c3ccc(/C(N)=N/O)cc3)on2)cc1,MSD,[9],>40.5 days
COc1ccc(C(=N)N)cc1-c1cc(-c2ccc(C(=N)N)cc2)on1.Cl.Cl,MSD,[1]; route intraperitoneal,>60 days
same,MSD,[7],>60 days
same,Activity,[8],Active
Cl.Cl.N=C(N)c1ccc(-c2cc(-c3cccc(C(=N)N)c3)on2)cc1,MSD,[1]; route intraperitoneal,>49.25 days
same,MSD,[7],>51.25 days
Cl.Cl.Cl.N/C(=N\O)c1cccc(-c2cc(-c3ccc(/C(N)=N/O)cc3Cl)on2)c1,MSD,[10],8.5 days
same,Activity,[11],inactive
COc1c(/C(N)=N/O)cccc1-c1cc(-c2cccc(/C(N)=N/O)c2OC)on1.Cl.Cl,MSD,[10],6 days
same,Activity,[11],inactive
CO/N=C(\N)c1cccc(-c2cc(-c3ccc(/C(N)=N/OC)cc3Cl)on2)c1.Cl.Cl.Cl,MSD,[10],14 days
same,Activity,[11],inactive
COc1cc(C(=N)N)ccc1-c1cc(-c2cccc(C(=N)N)c2)no1.Cl.Cl,MSD,[1],inactive
same,Time,[2],18 days
same,Activity,[3],inactive
Cl.N=C(N)c1cncc(-c2cc(-c3ccc(C(=N)N)nc3)no2)c1,MSD,[1]; route intraperitoneal,>60 days
same,Time,[2],60 days
same,selectivity ratio,[4],440
same,selectivity ratio,[5],111
same,IC50,L6,2.11 µM
same,IC50,Plasmodium falciparum,4.8 nM
same,IC50,[6],19.1 nM
COc1ccc(C(=N)N)cc1-c1cc(-c2ccc(C(=N)N)cc2)no1.Cl.Cl,MSD,[1]; route intraperitoneal,>60 days
same,MSD,[7],>60 days
same,Activity,[8],Active
Cl.Cl.N=C(N)c1cccc(-c2cc(-c3ccc(C(=N)N)cc3[N+](=O)[O-])no2)c1,MSD,[1],inactive
same,Time,[2],13 days
same,Activity,[3],inactive
COc1c(/C(N)=N/O)cccc1-c1cc(-c2ccc(/C(N)=N/O)cc2)no1.Cl.Cl,MSD,[10],25.75 days
same,Activity,[11],inactive
Cl.Cl.N=C(N)c1ccc(-c2cc(-c3cc(C(=N)N)ccn3)no2)cc1,Time,[2],15.5 days
same,Activity,[3],inactive
same,selectivity ratio,[4],14200
same,selectivity ratio,[5],1350
same,IC50,L6,71.2 µM
same,IC50,Plasmodium falciparum,5 nM
same,IC50,[6],52.8 nM
Cl.Cl.N=C(N)c1ccc(-c2cc(-c3cccc(C(=N)N)c3)no2)cc1,MSD,[7],>29.25 days
same,Activity,[8],inactive
Cl.Cl.Cl.N=C(N)c1ccc(-c2cc(-c3cc(C(=N)N)ccc3Cl)on2)cc1,MSD,[1],inactive
same,Time,[2],8.75 days
same,Activity,[3],inactive
